{"data": "Assay results collected from several papers", "target": "Phosphatidylinositol 4,5-bisphosphate 3-kinase catalytic subunit gamma isoform (PIK3CG, Homo sapiens, UniProt P48736)", "note": "Compare with care: the assays were run in different laboratories."}
{"Structure (SMILES)": "CN(C)c1nccc(-c2cnc3ncccn23)n1", "observed": "binding", "concentration": "1 µM", "remaining binding [%]": 39}
{"Structure (SMILES)": "O=C(NCC1CCOCC1)c1n[nH]cc1NC(=O)c1c(F)cccc1F", "observed": "binding", "method": "competition with immobilised ligand", "concentration": "1 µM", "remaining binding [%]": 100}
{"Structure (SMILES)": "FC(F)(F)c1ccc2c(c1)nc(-c1cccnc1)n2C1CC1", "observed": "cell-free assay", "method": "competition with immobilised ligand", "concentration": "1 µM", "remaining binding [%]": 92}
{"Structure (SMILES)": "C[C@@H](c1ccc(-n2cnc3c(N)ncnc32)cc1)N1CCc2nn(C)c(Cc3ccccc3)c2C1=O", "observed": "binding", "method": "competition with immobilised ligand", "concentration": "0.1 µM", "remaining binding [%]": 85}
{"Structure (SMILES)": "O=C(c1ccc(Nc2ncc(Cl)c(-c3cc4ccccc4s3)n2)cc1)N1CCC(N2CCCC2)CC1", "observed": "binding", "method": "competition with immobilised ligand", "concentration": "1 µM", "remaining binding [%]": 87}
{"Structure (SMILES)": "CC(C)CC(=O)N1CCc2nc(-c3ccc(Br)cc3)nc(N(C)Cc3ccccc3)c2C1", "observed": "cell-free assay", "method": "competition with immobilised ligand", "concentration": "0.1 µM", "remaining binding [%]": 100}
{"Structure (SMILES)": "CN(C)c1ncc(F)c(-c2cnn3ncccc23)n1", "observed": "binding", "concentration": "1 µM", "remaining binding [%]": 90}
{"Structure (SMILES)": "O=C(c1ccc(Nc2nccc(-c3cc4ccccc4s3)n2)cc1)N1CCC(N2CCCC2)CC1", "observed": "binding", "method": "competition with immobilised ligand", "concentration": "1 µM", "remaining binding [%]": 27}
{"Structure (SMILES)": "COc1cnc(Nc2cccc(S(N)(=O)=O)c2)nc1N1CCN(c2ccccc2)C(=O)C1", "observed": "binding", "method": "competition with immobilised ligand", "concentration": "1 µM", "remaining binding [%]": 34}
{"Structure (SMILES)": "C[C@@H]1CCN(c2nccc(-c3cnn4ncccc34)n2)C1", "observed": "binding", "concentration": "1 µM", "remaining binding [%]": 58}
{"Structure (SMILES)": "C[C@H](c1cccc(C#N)c1)n1cc(Cl)cc(C(N)=O)c1=N", "observed": "cell-free assay", "method": "competition with immobilised ligand", "concentration": "1 µM", "remaining binding [%]": 98}
{"Structure (SMILES)": "N[C@@H]1CCN(c2nccc(-c3cnn4ncccc34)n2)C1", "observed": "binding", "concentration": "1 µM", "remaining binding [%]": 100}
{"Structure (SMILES)": "N#Cc1ccc(Nc2ccc3[nH]c(=O)[nH]c3c2)c(Cl)c1", "observed": "cell-free assay", "method": "competition with immobilised ligand", "concentration": "1 µM", "remaining binding [%]": 92}
{"Structure (SMILES)": "CCN1CCN(Cc2ccc(C(=O)Nc3ccc(C)c(Oc4ccc5c(c4)CC(=O)N5)c3)cc2C(F)(F)F)CC1", "observed": "binding", "method": "competition with immobilised ligand", "concentration": "1 µM", "remaining binding [%]": 93}
{"Structure (SMILES)": "Cc1cnc(Nc2ccc(C(=O)N3CCC(N4CCCC4)CC3)cc2)nc1-c1cc2ccccc2s1", "observed": "binding", "method": "competition with immobilised ligand", "concentration": "1 µM", "remaining binding [%]": 81}
{"Structure (SMILES)": "CN(c1nccc(-c2cnn3ncccc23)n1)C1CC1", "observed": "binding", "concentration": "1 µM", "remaining binding [%]": 100}
{"Structure (SMILES)": "CN1CCN(c2cnc3c(C4CCN(C(=O)c5ccc(OC(F)(F)F)cc5N)CC4)ncnc3c2)CC1", "observed": "cell-free assay", "method": "competition with immobilised ligand", "concentration": "1 µM", "remaining binding [%]": 95}
{"Structure (SMILES)": "N#Cc1ccccc1CSc1nnc2c(n1)[nH]c1ccccc12", "observed": "binding", "method": "competition with immobilised ligand", "concentration": "10 µM", "remaining binding [%]": 100}
{"Structure (SMILES)": "Cc1cnn2ncc(-c3ccnc(N(C)C)n3)c2c1", "observed": "binding", "concentration": "1 µM", "remaining binding [%]": 47}
{"Structure (SMILES)": "C[C@@]1(Cc2ccc(C#N)cc2)C(=O)N(c2cc(Cl)cc(Cl)c2)c2ncc(C(=O)NC3(c4nc(C5CCC5)no4)CC3)n21", "observed": "cell-free assay", "method": "competition with immobilised ligand", "concentration": "1 µM", "remaining binding [%]": 95}
{"Structure (SMILES)": "COc1ncc2cc3ccccc3nc2c1C#N", "observed": "cell-free assay", "method": "competition with immobilised ligand", "concentration": "5 µM", "remaining binding [%]": 100}
{"Structure (SMILES)": "CCCOc1ccc([C@H]2[C@H](C(=O)O)[C@@H](c3ccc4c(c3)OCO4)CN2CC(=O)Nc2c(CC)cccc2CC)cc1", "observed": "cell-free assay", "method": "competition with immobilised ligand", "concentration": "1 µM", "remaining binding [%]": 68}
{"Structure (SMILES)": "CN(CCCC(F)(F)F)c1nccc(-c2cnn3ncccc23)n1", "observed": "binding", "concentration": "1 µM", "remaining binding [%]": 100}
